The subject of one experiment is Plasmodium falciparum. Put plainly: Antiplasmodial activity against ring stage Plasmodium falciparum W2 infected in human red blood cells after 48 hrs by flow cytometry. The format is functional, organism-based. The settings on record: W2, 48 h. On the technique in general: Flow cytometry measures light scatter and fluorescence of single cells or particles in a stream.

The nature of experiment [1]: Inhibition of Plasmodium falciparum falcipain-2 using Z-Leu-Arg-AMC as substrate after 10 mins by spectrofluorimetry. Summed up:
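Enzyme at 1 nM in 100 mM sodium acetate pH 6.0, 5 mM DTT, 0.75% DMSO, 25 °C; preincubated 10 min with serial 1:5 compound dilutions (50 µM down to 0.65 nM), then 25 µM Z-Leu-Arg-AMC added; fluorescence read immediately. IC50 from percent inhibition versus no-inhibitor controls.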

The next experiment has as its target T1, Papain (Carica papaya, UniProt P00784).
T1 sequence (P00784 whole entry): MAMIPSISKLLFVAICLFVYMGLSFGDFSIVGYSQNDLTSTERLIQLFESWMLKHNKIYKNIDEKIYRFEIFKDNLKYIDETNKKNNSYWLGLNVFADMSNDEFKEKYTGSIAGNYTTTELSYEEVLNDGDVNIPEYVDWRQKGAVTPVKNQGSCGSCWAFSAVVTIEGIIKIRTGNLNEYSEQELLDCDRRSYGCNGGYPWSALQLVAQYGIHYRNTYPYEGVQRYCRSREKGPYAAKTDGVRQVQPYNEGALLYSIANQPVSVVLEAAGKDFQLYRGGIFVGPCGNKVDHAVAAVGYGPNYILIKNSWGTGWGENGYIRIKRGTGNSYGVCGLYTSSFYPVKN
Put plainly: Inhibition of papaya papain using Z-Leu-Leu-Arg-AMC as substrate after 30 mins by spectrofluorometry. Summed up:
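Papain activated in buffer at 5 µg/mL, 10 mM PBS pH 7.4 with 5 mM DTT, 37 °C, inhibitor serial dilutions in DMSO; 30 µM Z-Leu-Leu-Arg-AMC started the reaction (Km 0.4 µM, saturating). Fluorescence (ex 355/em 460 nm) monitored 30 min; E64 positive control; IC50 by non-linear regression of log concentration versus % activity; triplicate.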

Consider 21 compounds from ChEMBL document CHEMBL1926620, “Aza vinyl sulfones: synthesis and evaluation as antiplasmodial agents” (Bioorg Med Chem, 2011).

By pIC50 is commonly meant the negative decadic logarithm of the IC50, by convention in mol/L. A high value points to a low IC50.

Each structure is given as a SMILES string. pIC50: −log10 of the molar value.

Turning to `CC(C)C[C@H](NC(=O)OC(C)(C)C)C(=O)NNC(=O)/C=C/S(C)(=O)=O`, the pIC50 in the experiment on Plasmodium falciparum was 4.47. Same read-out and setting: in the case of `CC(C)C[C@H](NC(=O)OC(C)(C)C)C(=O)NNC(=O)/C=C/S(=O)(=O)c1ccccc1` it was 4.47. Turning to `CC(C)C[C@H](NC(=O)OC(C)(C)C)C(=O)NN(Cc1ccccc1)C(=O)/C=C/S(C)(=O)=O`, the pIC50 in experiment [1] was less than 4.30; in the experiment with Plasmodium falciparum it was 4.67.

As to `CC(C)C[C@H](NC(=O)OC(C)(C)C)C(=O)NN(Cc1ccccc1)C(=O)/C=C/S(=O)(=O)c1ccccc1`, the pIC50 (in experiment [1]; in the experiment on Plasmodium falciparum) was less than 4.30 throughout. Regarding `CC(C)C[C@H](NC(=O)OC(C)(C)C)C(=O)NN(CCc1ccccc1)C(=O)/C=C/S(C)(=O)=O`, the pIC50 in experiment [1] was less than 4.30; in the experiment on Plasmodium falciparum it was 4.33.

For the compound `CC(C)C[C@H](NC(=O)OC(C)(C)C)C(=O)NN(CCc1ccccc1)C(=O)/C=C/S(=O)(=O)c1ccccc1`, the negative logarithm of the IC50 (pIC50) in experiment [1] was less than 4.30; with Plasmodium falciparum it was 4.81.

For `CC(C)C[C@H](NC(=O)OCc1ccccc1)C(=O)NN(CCc1ccccc1)C(=O)/C=C/S(=O)(=O)c1ccccc1`, the results for the pIC50 on Papain and with Plasmodium falciparum were less than 4.30 and less than 5.00, respectively. Turning to `O=C(CNC(=O)OCc1ccccc1)NN(CCc1ccccc1)C(=O)/C=C/S(=O)(=O)c1ccccc1`, the pIC50 is less than 4.30 on Papain and less than 5.00 in the experiment on Plasmodium falciparum. The like results for `O=C(N[C@@H](Cc1ccccc1)C(=O)NN(CCc1ccccc1)C(=O)/C=C/S(=O)(=O)c1ccccc1)OCc1ccccc1` were, in that order, less than 4.30 and 5.05. The corresponding values for `CC(C)C[C@H](NC(=O)N1CCOCC1)C(=O)NNC(=O)/C=C/S(=O)(=O)c1ccccc1` are less than 4.30 and less than 5.00.

For the compound `CC(C)C[C@H](NC(=O)N1CCOCC1)C(=O)NN(CCc1ccccc1)C(=O)/C=C/S(=O)(=O)c1ccccc1`, the pIC50 was less than 4.30 on Papain and 5.47 in the experiment on Plasmodium falciparum. Turning to `COc1c(N[C@@H](CC(C)C)C(=O)NNC(=O)/C=C/S(C)(=O)=O)c(=O)c1=O`, the results for the pIC50 (in experiment [1]; in the experiment with Plasmodium falciparum) were less than 4.30 and 5.64, respectively. The corresponding values for `COc1c(N[C@@H](CC(C)C)C(=O)NNC(=O)/C=C/S(=O)(=O)c2ccccc2)c(=O)c1=O` are less than 4.30 and 5.46.

Consider `CCCCOc1c(N[C@@H](CC(C)C)C(=O)NNC(=O)/C=C/S(=O)(=O)c2ccccc2)c(=O)c1=O`, for which the results for the pIC50 (in experiment [1]; with Plasmodium falciparum) were less than 4.30 and 5.59, respectively. The corresponding values for `COc1c(N[C@@H](CC(C)C)C(=O)NN(Cc2ccccc2)C(=O)/C=C/S(C)(=O)=O)c(=O)c1=O` are less than 4.30 and less than 5.00. Consider `COc1c(N[C@@H](CC(C)C)C(=O)NN(Cc2ccccc2)C(=O)/C=C/S(=O)(=O)c2ccccc2)c(=O)c1=O`, for which the values for the pIC50 (in experiment [1]; in the experiment with Plasmodium falciparum) were less than 4.30 and 6.02, respectively. The corresponding values for `CCCCOc1c(N[C@@H](CC(C)C)C(=O)NN(Cc2ccccc2)C(=O)/C=C/S(=O)(=O)c2ccccc2)c(=O)c1=O` are less than 4.30 and 5.92. Take `COc1c(N[C@@H](CC(C)C)C(=O)NN(CCc2ccccc2)C(=O)/C=C/S(C)(=O)=O)c(=O)c1=O`: the values for the negative logarithm of the IC50 (pIC50) (in experiment [1]; with Plasmodium falciparum) were less than 4.30 and 5.60, respectively. The like results for `COc1c(N[C@@H](CC(C)C)C(=O)NN(CCc2ccccc2)C(=O)/C=C/S(=O)(=O)c2ccccc2)c(=O)c1=O` were, in that order, less than 4.30 and less than 5.00. Turning to `CCCCOc1c(N[C@@H](CC(C)C)C(=O)NN(CCc2ccccc2)C(=O)/C=C/S(=O)(=O)c2ccccc2)c(=O)c1=O`, the pIC50 in experiment [1] was less than 4.30; in the experiment on Plasmodium falciparum, 5.35. Regarding `CC(C)C[C@H](NC(=O)[C@H]1O[C@@H]1C(=O)O)C(=O)NCCCCN=C(N)N` [E-64], the results for the pIC50 (on Papain; in experiment [1]) were 8.70 and 6.96, respectively.
